Results on eleven molecules are retold here after ChEMBL document CHEMBL1157804, “beta-Resorcylic acid lactones from a Paecilomyces fungus” (J Nat Prod, 2010).

For data set [1], the system named is Plasmodium falciparum. Briefly: Antiplasmodial activity against chloroquine-susceptible Plasmodium falciparum 3D7 after 72 hrs by malaria SYBR Green I-based fluorescence assay. It counts as functional, organism-based. The following applies: 3D7, 72 h. The method in brief:
(§1)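 Parasites kept continuously in O+ human erythrocytes with 10% human serum under 7% CO2/5% O2/88% N2. Test compounds from 100 mM DMSO stocks, serially diluted in culture medium, added in quadruplicate to asynchronous cultures at 0.2% parasitemia, 2% hematocrit. Incubated 72 h, 37 C. Lysis buffer with SYBR Green I added, 1 h 37 C dark. Fluorescence read at ex 497/em 520 nm. IC50 from nonlinear logistic dose-response regression.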

Data set [2] relates to Plasmodium falciparum. Put plainly: Antiplasmodial activity against chloroquine-resistant Plasmodium falciparum Dd2 after 72 hrs by malaria SYBR Green I-based fluorescence assay. It counts as functional, organism-based. The following applies: Dd2, 72 h. The method in brief:
as §1

Data set [3] can be described thus: Cytotoxicity against african green monkey Vero cells at 166.67 uM after 72 hrs by MTT assay. The data set is classed as cell-based. The following applies: chlorocebus sabaeus, read-out: INH. In general terms: Formazan colour is commonly taken as a measure of viable cells.
Data set [4] can be described thus: Cytotoxicity against african green monkey Vero cells at 55.56 uM after 72 hrs by MTT assay. The following applies: chlorocebus sabaeus, read-out: INH. The data set is classed as cell-based.
Data set [5] is described as follows: Cytotoxicity against african green monkey Vero cells at 18.52 uM after 72 hrs by MTT assay. It counts as cell-based. The following applies: chlorocebus sabaeus, read-out: INH.
Data set [6] is described as follows: Cytotoxicity against african green monkey Vero cells at 6.17 uM after 72 hrs by MTT assay. The following applies: chlorocebus sabaeus, read-out: INH. The data set is classed as cell-based.

`COc1cc(O)c2c(c1)[C@@H]1O[C@@H]1C[C@H](O)[C@H](O)[C@@H](O)/C=C/C[C@H](C)OC2=O` [AIGIALOMYCIN B]: the results for the IC50 in the data set on Plasmodium falciparum [1] and in the data set on Plasmodium falciparum [2] were 0.65 µM and 13.5 µM, respectively. Besides, the cytotoxicity at 72 h, 166.67 µM in data set [3] was 30.2%. Moreover, in data set [4], the cytotoxicity at 72 h, 55.56 µM turned out to be 2.3%. Besides, the cytotoxicity at 72 h, 18.52 µM in data set [5] turned out to be 0%. For the same molecule, the cytotoxicity at 72 h, 6.17 µM in data set [6] was determined as 0%.

On to `C[C@H]1C/C=C/[C@@H](O)[C@@H](O)CC/C=C/c2cc(O)cc(O)c2C(=O)O1` [AIGIALOMYCIN D], for which the IC50 (as a rule, the concentration that inhibits the measured activity by half) is 3.1 µM in the data set with Plasmodium falciparum [1] and 10.5 µM with Plasmodium falciparum [2]. Moreover, in data set [3], the cytotoxicity at 72 h, 166.67 µM came to 56.3%. Also, the cytotoxicity at 72 h, 55.56 µM in data set [4] was found to be 30.2%. For the same molecule, the cytotoxicity at 72 h, 18.52 µM in data set [5] stood at 12.5%. Further, in data set [6], the cytotoxicity at 72 h, 6.17 µM came to 3.4%.

For the molecule `COc1cc(O)c2c(c1)[C@@H](O)[C@H](C[C@H](O)[C@H](O)[C@@H](O)/C=C/C[C@H](C)O)OC2=O` [AIGIALOMYCIN F], the IC50 in the data set on Plasmodium falciparum [1] is 0.0109 µM; with Plasmodium falciparum [2] it was above 50 µM. The cytotoxicity at 72 h, 166.67 µM in data set [3] stood at 43.2%. The cytotoxicity at 72 h, 55.56 µM in data set [4] was determined as 20.3%. The cytotoxicity at 72 h, 18.52 µM in data set [5] amounted to 15.6%. The cytotoxicity at 72 h, 6.17 µM in data set [6] is 2.3%.

In the case of `C[C@@H]1CC[C@H]2[C@@H](C)C(=O)O[C@@H]3O[C@@]4(C)CC[C@@H]1[C@]32OO4` [ARTEMISININ], the IC50 in the data set on Plasmodium falciparum [1] came to 0.0125 µM; in the data set on Plasmodium falciparum [2], 0.0135 µM.

`COc1cc(O)c2c(c1)[C@@H]1O[C@@H]1C[C@H](O)[C@H](O)[C@H](O)/C=C/C[C@H](C)OC2=O` [PAECILOMYCIN A]: the half-maximal inhibitory concentration (IC50) with Plasmodium falciparum [1] was 0.78 µM; in the data set on Plasmodium falciparum [2] it was above 50 µM. Moreover, in data set [3], the cytotoxicity at 72 h, 166.67 µM turned out to be 29.6%. In addition, in data set [4], the cytotoxicity at 72 h, 55.56 µM came out at 0%. In addition, the cytotoxicity at 72 h, 18.52 µM in data set [5] worked out at 0%. The cytotoxicity at 72 h, 6.17 µM in data set [6] is 0%.

Regarding `COc1cc(O)c2c(c1)[C@@H]1O[C@H]([C@H](O)/C=C/C[C@H](C)OC2=O)[C@@H](O)C[C@H]1O` [PAECILOMYCIN B], the results for the IC50 in the data set on Plasmodium falciparum [1] and with Plasmodium falciparum [2] were 3.8 µM and above 50 µM, respectively. For the same molecule, the cytotoxicity at 72 h, 166.67 µM in data set [3] came to 46.3%. Moreover, in data set [4], the cytotoxicity at 72 h, 55.56 µM worked out at 5.6%. Besides, the cytotoxicity at 72 h, 18.52 µM in data set [5] was 0%. In data set [6], the cytotoxicity at 72 h, 6.17 µM stood at 0%.

Turning to `COc1cc(O)c2c(c1)[C@@H]([C@H](O)C[C@H](O)[C@H](O)[C@@H](O)/C=C/C[C@H](C)O)OC2=O` [PAECILOMYCIN C], the half-inhibitory concentration (IC50) with Plasmodium falciparum [1] and with Plasmodium falciparum [2] was above 50 µM throughout.

As for `COc1cc(O)c2c(c1)[C@@H]([C@H](O)C[C@H](O)[C@H](O)[C@H](O)/C=C/C[C@H](C)O)OC2=O` [PAECILOMYCIN D], the half-inhibitory concentration (IC50) with Plasmodium falciparum [1] and with Plasmodium falciparum [2] was above 50 µM throughout.

With `COc1cc(O)c2c(c1)/C=C/C[C@H](O)[C@H](O)[C@@H](O)CCC[C@H](C)OC2=O` [PAECILOMYCIN E], the values for the IC50 with Plasmodium falciparum [1] and with Plasmodium falciparum [2] were 0.02 µM and 8.8 µM, respectively. In addition, in data set [3], the cytotoxicity at 72 h, 166.67 µM is 50.2%. Also, the cytotoxicity at 72 h, 55.56 µM in data set [4] came out at 23.5%. The cytotoxicity at 72 h, 18.52 µM in data set [5] was 3.4%. Besides, in data set [6], the cytotoxicity at 72 h, 6.17 µM worked out at 0%.

In the case of `COc1cc(O)c2c(c1)/C=C/C[C@H](O)[C@H](O)[C@H](O)CCC[C@H](C)OC2=O` [PAECILOMYCIN F], the IC50 was 1.1 µM in the data set on Plasmodium falciparum [1] and 1.7 µM in the data set with Plasmodium falciparum [2]. Moreover, the cytotoxicity at 72 h, 166.67 µM in data set [3] was found to be 58.5%. Besides, the cytotoxicity at 72 h, 55.56 µM in data set [4] came out at 25.7%. In addition, the cytotoxicity at 72 h, 18.52 µM in data set [5] was found to be 10.4%. Also, the cytotoxicity at 72 h, 6.17 µM in data set [6] came to 2.3%.

In the case of `COc1cc(O)c2c(c1)/C=C/C[C@H](O)[C@H](O)[C@@H](O)/C=C/C[C@H](C)OC2=O` [ZEAENOL], the half-inhibitory concentration (IC50) with Plasmodium falciparum [1] and in the data set on Plasmodium falciparum [2] was above 50 µM throughout.
